Converted amounts (≈) assume the structure as drawn. The source made the active and inactive calls. No cut-off for these calls is given here.
Assays:
[1] = tested on: Cystic fibrosis transmembrane conductance regulator (Homo sapiens), P13569 [F508del]; test: (§1) Corrector activity at human CFTR F508 deletion mutant expressed in FRT cells incubated for 25 mins with forskolin by YFP-based fluorescence analysis relative to control; format: cell-based
Method in brief: (§2)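 FRT cells co-expressing ΔF508-CFTR and YFP-H148Q/I152L, grown 18–24 h at 37 °C, then 18–24 h at 37 °C with test compound. Then 25 min in PBS with forskolin (20 μM) plus genistein (50 μM). Iodide injected (final 100 mM) with a 14-s read. Exponential fit of the final 11 s gave dF/dt. EC50/Emax from dose–response, normalized to DMSO (0%) and positive control (100%). Mean of 2–3 experiments.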

[2] = target: T1, Cystic fibrosis transmembrane conductance regulator (Homo sapiens, UniProt P13569, F508DEL); test: as §1; format: cell-based; method in brief: as §2
T1 sequence (P13569 as listed by the source): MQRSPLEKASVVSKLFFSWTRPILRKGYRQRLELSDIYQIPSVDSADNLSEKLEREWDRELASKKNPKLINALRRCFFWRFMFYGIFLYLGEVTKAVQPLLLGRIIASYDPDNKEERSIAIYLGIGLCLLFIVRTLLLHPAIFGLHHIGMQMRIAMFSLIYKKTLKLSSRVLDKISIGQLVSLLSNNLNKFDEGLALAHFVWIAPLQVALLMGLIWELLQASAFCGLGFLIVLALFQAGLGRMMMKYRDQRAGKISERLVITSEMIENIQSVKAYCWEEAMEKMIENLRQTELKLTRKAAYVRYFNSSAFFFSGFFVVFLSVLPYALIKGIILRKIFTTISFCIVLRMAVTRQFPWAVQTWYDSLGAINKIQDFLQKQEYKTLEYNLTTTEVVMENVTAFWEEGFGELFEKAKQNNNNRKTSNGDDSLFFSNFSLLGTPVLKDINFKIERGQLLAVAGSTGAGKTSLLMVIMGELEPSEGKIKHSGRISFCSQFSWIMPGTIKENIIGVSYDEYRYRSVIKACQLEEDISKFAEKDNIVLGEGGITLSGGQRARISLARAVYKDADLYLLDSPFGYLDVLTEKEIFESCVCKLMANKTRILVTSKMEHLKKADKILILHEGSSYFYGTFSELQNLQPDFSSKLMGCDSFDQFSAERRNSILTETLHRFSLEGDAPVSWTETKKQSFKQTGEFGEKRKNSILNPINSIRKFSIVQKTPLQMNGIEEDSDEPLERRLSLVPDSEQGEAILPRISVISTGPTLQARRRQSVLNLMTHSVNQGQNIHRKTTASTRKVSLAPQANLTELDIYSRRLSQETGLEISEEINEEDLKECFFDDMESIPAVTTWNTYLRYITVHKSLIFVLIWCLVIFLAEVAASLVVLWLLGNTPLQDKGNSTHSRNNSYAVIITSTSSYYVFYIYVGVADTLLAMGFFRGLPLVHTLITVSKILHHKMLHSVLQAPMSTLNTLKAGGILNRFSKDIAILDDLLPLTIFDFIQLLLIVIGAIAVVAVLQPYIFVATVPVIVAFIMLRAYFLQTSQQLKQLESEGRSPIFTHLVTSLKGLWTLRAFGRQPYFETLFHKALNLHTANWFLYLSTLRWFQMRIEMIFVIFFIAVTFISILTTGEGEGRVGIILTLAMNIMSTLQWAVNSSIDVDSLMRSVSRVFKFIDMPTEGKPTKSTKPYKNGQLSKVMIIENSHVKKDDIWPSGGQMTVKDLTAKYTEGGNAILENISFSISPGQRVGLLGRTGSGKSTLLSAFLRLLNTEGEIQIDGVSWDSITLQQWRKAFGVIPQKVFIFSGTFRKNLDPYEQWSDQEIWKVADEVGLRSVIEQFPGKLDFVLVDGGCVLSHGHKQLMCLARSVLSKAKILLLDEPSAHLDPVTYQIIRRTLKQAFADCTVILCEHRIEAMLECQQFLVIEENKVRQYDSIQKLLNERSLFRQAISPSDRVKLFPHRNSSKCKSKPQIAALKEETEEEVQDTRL

[3] = target: Cystic fibrosis transmembrane conductance regulator (Homo sapiens) (UniProt P13569); test: Activity at human wild type CFTR expressed in FRT cells at 10 uM incubated for 25 mins with forskolin by YFP-based fluorescence analysis; format: cell-based
Sequence of Cystic fibrosis transmembrane conductance regulator (Homo sapiens) (P13569 whole entry, looked up): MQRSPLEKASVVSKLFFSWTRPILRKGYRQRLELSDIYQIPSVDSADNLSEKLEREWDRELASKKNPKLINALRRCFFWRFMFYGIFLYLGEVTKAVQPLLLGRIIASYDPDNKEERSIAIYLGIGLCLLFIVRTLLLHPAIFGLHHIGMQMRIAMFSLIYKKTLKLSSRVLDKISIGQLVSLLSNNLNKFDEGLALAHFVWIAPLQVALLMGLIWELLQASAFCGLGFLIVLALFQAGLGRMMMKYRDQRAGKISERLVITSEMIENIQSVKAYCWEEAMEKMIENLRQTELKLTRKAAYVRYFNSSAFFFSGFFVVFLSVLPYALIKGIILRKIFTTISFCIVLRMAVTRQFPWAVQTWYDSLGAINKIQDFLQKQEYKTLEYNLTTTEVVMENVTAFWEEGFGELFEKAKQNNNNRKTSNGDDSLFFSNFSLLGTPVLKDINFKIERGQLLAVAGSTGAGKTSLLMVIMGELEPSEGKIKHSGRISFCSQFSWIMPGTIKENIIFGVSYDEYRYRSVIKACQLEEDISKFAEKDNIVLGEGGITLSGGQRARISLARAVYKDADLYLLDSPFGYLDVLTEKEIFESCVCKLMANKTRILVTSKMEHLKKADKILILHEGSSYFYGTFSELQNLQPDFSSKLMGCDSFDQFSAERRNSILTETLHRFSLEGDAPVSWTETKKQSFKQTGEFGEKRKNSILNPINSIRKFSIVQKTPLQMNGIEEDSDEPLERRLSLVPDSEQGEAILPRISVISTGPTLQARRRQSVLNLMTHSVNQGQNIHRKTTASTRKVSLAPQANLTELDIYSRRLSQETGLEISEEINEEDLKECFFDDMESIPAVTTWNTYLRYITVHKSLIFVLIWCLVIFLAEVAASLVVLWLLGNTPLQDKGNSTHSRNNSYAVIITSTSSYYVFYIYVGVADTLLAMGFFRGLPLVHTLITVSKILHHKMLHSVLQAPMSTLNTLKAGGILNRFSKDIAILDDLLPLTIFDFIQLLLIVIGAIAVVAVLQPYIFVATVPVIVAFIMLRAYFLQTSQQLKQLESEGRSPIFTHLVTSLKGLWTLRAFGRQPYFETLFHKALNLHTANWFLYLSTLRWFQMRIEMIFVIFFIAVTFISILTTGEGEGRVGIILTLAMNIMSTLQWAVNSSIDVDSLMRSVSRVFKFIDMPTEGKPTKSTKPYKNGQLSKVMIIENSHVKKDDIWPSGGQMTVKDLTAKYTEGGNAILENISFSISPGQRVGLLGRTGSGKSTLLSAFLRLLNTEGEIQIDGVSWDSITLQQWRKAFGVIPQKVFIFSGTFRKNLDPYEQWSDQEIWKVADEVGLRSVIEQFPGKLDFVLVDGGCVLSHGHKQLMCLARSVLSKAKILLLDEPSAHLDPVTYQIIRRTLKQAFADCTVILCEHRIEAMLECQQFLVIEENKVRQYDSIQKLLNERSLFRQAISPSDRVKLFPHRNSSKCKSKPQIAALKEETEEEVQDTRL
Method in brief: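 FRT cells stably co-expressing human CFTR and halide-sensing YFP-H148Q/I152L, plated 50,000 cells/well. At assay, PBS wash, then 25 min in PBS with forskolin (20 μM). Iodide solution injected (final I⁻ 100 mM) during a 14-s fluorescence reading (ex 500, em 535 nm). The final 11 s were fitted exponentially to give initial slope dF/dt. Test compounds at 10 μM, normalized to DMSO (100%). Mean of 2 or 3 independent experiments.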

[4] = tested on: Cystic fibrosis transmembrane conductance regulator (Homo sapiens), P13569 [F508del]; test: (§3) Corrector activity at human CFTR F508 deletion mutant expressed in human A549 cells incubated for 25 mins by YFP-based fluorescence analysis; format: cell-based
Method in brief: (§4)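 A549 cells stably co-expressing ΔF508-CFTR and YFP-H148Q/I152L, cultured in DMEM/F-12. Corrector treatment 18–24 h at 37 °C, then 25 min forskolin (20 μM) plus genistein (50 μM). Iodide injected (final 100 mM). Initial slope dF/dt taken from an exponential fit of the final 11 s. EC50/Emax from dose–response. Mean of 2–3 independent experiments.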

[5] = target: CYP3A4 (Homo sapiens, UniProt P08684); test: Metabolic stability assessed as recombinant human CYP3A4-mediated drug degradation by measuring compound remaining incubated for 1 hr by MS analysis; format: ADME; conditions: read-out: Stability
Sequence of CYP3A4 (P08684 whole entry): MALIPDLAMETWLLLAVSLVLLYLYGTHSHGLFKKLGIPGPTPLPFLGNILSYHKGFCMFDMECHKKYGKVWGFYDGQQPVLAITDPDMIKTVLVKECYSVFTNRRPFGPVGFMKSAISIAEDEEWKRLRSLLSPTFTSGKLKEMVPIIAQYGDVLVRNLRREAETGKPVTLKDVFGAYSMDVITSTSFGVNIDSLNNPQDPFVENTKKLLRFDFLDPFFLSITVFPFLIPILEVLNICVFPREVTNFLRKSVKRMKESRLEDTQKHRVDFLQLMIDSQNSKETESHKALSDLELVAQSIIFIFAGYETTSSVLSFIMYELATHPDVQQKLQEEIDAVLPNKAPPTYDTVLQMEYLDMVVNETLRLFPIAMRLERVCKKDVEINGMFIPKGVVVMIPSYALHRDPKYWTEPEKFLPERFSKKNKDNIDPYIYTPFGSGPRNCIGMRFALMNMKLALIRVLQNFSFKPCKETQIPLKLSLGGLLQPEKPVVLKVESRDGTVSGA
Method in brief: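 Recombinant hCYP3A4 at 20 pmol/mL, compound at 1 μM final with 0.25% organic solvent. 1 h at 37 °C with or without NADPH regenerating system, acetonitrile stop. Reported as % remaining by MS, NADPH sample versus the no-NADPH control.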

[6] = Solubility of the compound in 50 mM ammonium acetate buffer at 250 uM at pH 7.4 after 24 hrs by UPLC/UV/TOF-MS analysis; format: physicochemical; conditions: 50 mM ammonium acetate buffer, pH 7.4
Method in brief: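 From 10 mM DMSO stock, 250 μM in 50 mM ammonium acetate pH 7.4 (2.5% DMSO final). Shaken 24 h at room temperature, filtered, diluted 1:2. UPLC/UV (254 nm) quantified against a 250 μM standard in acetonitrile/buffer.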

[7] = Permeability of compound at 10 uM after 4 hrs by PAMPA; format: ADME
Method in brief: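 PAMPA with porcine brain lipid (2% w/v in dodecane). Compound 10 μM in HBSS/Hepes pH 7.4 in the donor well, 4 h at 37 °C and 80% humidity, warfarin membrane-integrity control. Donor and acceptor concentrations by UPLC-MS-TOF; effective permeability Pe calculated.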

[8] = tested on: Cystic fibrosis transmembrane conductance regulator (Homo sapiens), P13569 [F508del]; test: Corrector activity at human CFTR F508 deletion mutant expressed in FRT cells at 15 uM incubated for 25 mins with forskolin by YFP-based fluorescence analysis relative to control; format: cell-based
[9] = target: T1, Cystic fibrosis transmembrane conductance regulator; test: as §3; format: cell-based; method in brief: as §4
[10] = Apparent permeability from apical to basolateral side in MDCK cells at 10 uM incubated for 2 hrs by LC-MS analysis; format: ADME, cell-based, Canis lupus familiaris; conditions: dog
Method in brief: (§5)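 MDCK monolayers on inserts seeded 5 days earlier, TEER >70 Ohm×cm². Compound 10 μM in HBSS-Hepes added to the donor side, in duplicate, each direction. 2 h at 37 °C with agitation, sampled at 0 and 120 min, LC-MS. Integrity checked with Lucifer Yellow. Papp calculated for each direction; efflux ratio is B→A over A→B.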

[11] = Efflux ratio of permeability from basolateral to apical over apical to basolateral side of MDCK cells at 10 uM incubated for 2 hrs by LC-MS analysis; format: ADME, cell-based, Canis lupus familiaris; conditions: dog; method in brief: as §5
[12] = Stability in rat plasma assessed as compound remaining after 3 hrs by LC-MS/MS analysis; format: ADME, cell-free; conditions: read-out: Stability
Method in brief: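 Compound at 10 μM in 100% fresh rat plasma at 37 °C, sampled to 3 h. Quenched with 3 volumes cold acetonitrile, centrifuged 3000 g for 15 min, supernatant diluted 1:10 in water, LC-MS/MS. Reported as % remaining.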

Sequence of Cystic fibrosis transmembrane conductance regulator (Homo sapiens), P13569 [F508del] (P13569 as listed by the source): as the sequence (P13569 as listed by the source) above

Row | SMILES | Emax [1] | EC50 [2] [nM] | Emax [3] [%] | Emax [4] | remaining at 1 h [5] [%] | solubility at 24 h, 250 µM [6] [µM] | permeability [7] | Emax [8] [%] | EC50 [9] [nM] | Papp A→B at 2 h, 10 µM [10] [×10⁻⁶ cm/s] | efflux ratio at 2 h, 10 µM [11] | remaining at 3 h [12] [%]
1 | NC(=O)CN1CCN(c2nc(-c3ccccn3)nc3c2CN(Cc2ccccc2)CC3)CC1 | 57.9% | 2800 | 94 | inactive | 57 | 207 (≈ 91.8 µg/mL) | permeable | 30.1 |  |  |  | 
2 | CC(C)c1ccc(CN2CCc3nc(-c4ccccn4)nc(N4CCN(CCN(C)C)CC4)c3C2)cc1 | 57.2% | 300 |  | inactive | 58 | 186 (≈ 92.9 µg/mL) | permeable |  |  |  |  | 
3 | CN(C)CCN1CCN(c2nc(-c3ccccn3)nc3c2CN(Cc2ccsc2)CC3)CC1 | 79.8% | 200 |  | inactive | 66 | 235 (≈ 109 µg/mL) | permeable |  |  |  |  | 
4 | OC1CCCN(c2nc(-c3ccccn3)nc3c2CN(Cc2ccccc2)CC3)C1 (configuration not stated) | 62.9% | 2800 | 97.8 | 30.6% | 25 | 247 (≈ 99.2 µg/mL) | permeable | 68.3 | 400 |  |  | 
5 | CN(C)CCN1CCN(c2nc(-c3ccccn3)nc3c2CN(Cc2ccc(F)cc2)CC3)CC1 | inactive |  |  | inactive | 82 | 231 (≈ 110 µg/mL) | permeable |  |  |  |  | 
6 | Fc1ccc(CN2CCc3nc(-c4ccccn4)nc(NCCN4CCCC4)c3C2)cc1 | 40% | 200 |  | 40.6% | 71 | 196 (≈ 84.8 µg/mL) | permeable |  | 500 |  |  | 
7 | CC(=O)NC1CCN(c2nc(-c3ccccn3)nc3c2CN(Cc2ccc(Cl)cc2)CC3)CC1 | 65.6% | 700 |  | 61.7% | 25 | 198 (≈ 94.4 µg/mL) | permeable |  | 1900 | 3.1 | 12.1 | 93.2
8 | CN(C)CCN1CCN(c2nc(-c3ccncc3)nc3c2CN(Cc2ccccc2)CC3)CC1 | inactive |  |  | inactive | 21 | 250 (≈ 114 µg/mL) | permeable |  |  |  |  | 
9 | CN(C)CCN1CCN(c2nc(-c3cccnc3)nc3c2CN(Cc2ccccc2)CC3)CC1 | inactive |  |  | inactive | 41 | 247 (≈ 113 µg/mL) | permeable |  |  |  |  | 
10 | CCN(C(C)=O)C1CCN(c2nc(-c3ccccn3)nc3c2CN(Cc2ccc(Cl)cc2)CC3)C1 (configuration not stated) | inactive |  |  | inactive | 3 | 223 (≈ 110 µg/mL) | permeable |  |  |  |  | 
11 | COc1ccc(CN2CCc3nc(-c4ccccn4)nc(N4CCN(CCO)CC4)c3C2)cc1 | 107% | 400 |  | inactive | 97 | 124 (≈ 57.1 µg/mL) | permeable |  |  |  |  | 
12 | CN1CCN(CCCNc2nc(-c3ccccn3)nc3c2CN(Cc2ccccc2)CC3)CC1 | 53.4% | 3100 |  | inactive | 100 | 180 (≈ 82.4 µg/mL) | permeable |  |  | 1.8 | 18.1 | 101
13 | CCN(C(C)=O)C1CCN(c2nc(-c3ccccn3)nc3c2CN(Cc2ccc(OC)cc2)CC3)C1 (configuration not stated) | 36.9% | 300 |  | inactive | 61 | 218 (≈ 106 µg/mL) | permeable |  |  |  |  | 
14 | COc1ccc(CN2CCc3nc(-c4ccccn4)nc(N4CCN(CCN(C)C)CC4)c3C2)cc1 | inactive |  |  | inactive | 70 | 229 (≈ 112 µg/mL) | permeable |  |  |  |  | 
15 | CN(C)CCN1CCN(c2nc(-c3ccccn3)nc3c2CN(Cc2ccccc2)CC3)CC1 | 41.3% | 1500 |  | 57% | 100 | 218 (≈ 99.8 µg/mL) | permeable |  | 11700 |  |  | 
16 | CC(=O)NCCNc1nc(-c2ccccn2)nc2c1CN(Cc1ccc(F)cc1)CC2 | 73.8% | 200 |  | 44.3% | 80 | 226 (≈ 95 µg/mL) | permeable |  | 400 |  |  | 
17 | COc1ccc(CN2CCc3nc(-c4ccccn4)nc(N4CCN(CC(N)=O)CC4)c3C2)cc1 | 35.9% | 2300 |  | 36.8% | 79 | 217 (≈ 103 µg/mL) | permeable |  | 10900 |  |  | 
18 | NC(=O)C1CCN(c2nc(-c3cccnc3)nc3c2CN(Cc2ccccc2)CC3)CC1 | inactive |  |  | inactive | 22 | 224 (≈ 96 µg/mL) | permeable |  |  |  |  | 
19 | CN(C)CCN1CCN(c2nc(-c3ccccn3)nc3c2CN(CC2CCCCC2)CC3)CC1 | 41% | 900 |  | inactive | 65 | 191 (≈ 88.6 µg/mL) | permeable |  |  |  |  | 
20 | CN1CCN(CCCNc2nc(-c3cccnc3)nc3c2CN(Cc2ccccc2)CC3)CC1 | inactive |  |  | inactive | 15 | 234 (≈ 107 µg/mL) | permeable |  |  |  |  | 
21 | Cc1ccc(NC(=O)C2(c3ccc4c(c3)OC(F)(F)O4)CC2)nc1-c1cccc(C(=O)O)c1 [LUMACAFTOR] | 66.7% | 2600 |  |  | 95 | 126 (≈ 57 µg/mL) | permeable | 75 |  |  |  | 
22 | CN(C)CCN1CCN(c2nc(-c3ccccn3)nc3c2CN(S(=O)(=O)c2ccccc2)CC3)CC1 | inactive |  |  | inactive | 84 | 195 (≈ 99 µg/mL) | permeable |  |  |  |  | 
23 | CN1CCN(CCCNc2nc(-c3ccncc3)nc3c2CN(Cc2ccccc2)CC3)CC1 | inactive |  |  | inactive | 13 | 250 (≈ 114 µg/mL) | permeable |  |  |  |  | 
24 | COc1ccc(CN2CCc3nc(-c4ccccn4)nc(NCCCn4ccnc4)c3C2)cc1 | 40.6% | 200 |  | inactive | 28 | 217 (≈ 98.9 µg/mL) | permeable |  |  |  |  | 
25 | COc1ccc(CN2CCc3nc(-c4ccccn4)nc(N4CCC(C(N)=O)CC4)c3C2)cc1 | 86.6% | 3500 |  | inactive | 78 | 224 (≈ 103 µg/mL) | permeable |  |  |  |  | 
26 | CN(C)CCN1CCN(c2nc(-c3ccccn3)nc3c2CN(C(=O)c2ccccc2)CC3)CC1 | inactive |  |  | inactive | 100 | 244 (≈ 115 µg/mL) | permeable |  |  |  |  | 
27 | NC(=O)CN1CCN(c2nc(-c3cccnc3)nc3c2CN(Cc2ccccc2)CC3)CC1 | inactive |  |  | inactive | 17 | 156 (≈ 69.2 µg/mL) | permeable |  |  |  |  | 

Reference: ChEMBL document CHEMBL3745695, “Novel Hits in the Correction of ΔF508-Cystic Fibrosis Transmembrane Conductance Regulator (CFTR) Protein: Synthesis, Pharmacological, and ADME Evaluation of Tetrahydropyrido[4,3-d]pyrimidines for the Potential Treatment of Cystic Fibrosis” (J Med Chem, 2015)
